# ChEMBL document CHEMBL6153064, “Structure-based discovery of novel diarylpyrimidines as potent and selective Non-Nucleoside reverse transcriptase inhibitors: From CH(CN)-Biphenyl-Diarylpyrimidines to CNNH2-Biphenyl-Diarylpyrimidines” (Eur J Med Chem, 2025)
# Tests used:
# [1] = test system: Human immunodeficiency virus 1; experiment: Antiviral activity against HIV-1 harboring L100I mutant infected in human MT4 cells […]; type: functional, organism-based; details: Human immunodeficiency virus 1, MT4
# [2] = test system: Human immunodeficiency virus 1; experiment: Antiviral activity against wild type HIV-1 IIIB infected in human MT4 cells […]; type: functional, organism-based; details: Human immunodeficiency virus 1, IIIB
# [3] = Cytotoxicity against human MT4 cells by MTT assay; type: toxicity, cell-based
# [4] = test system: Human immunodeficiency virus 1; experiment: Antiviral activity against HIV-1 harboring K103N mutant infected in human MT4 cells […]; type: functional, organism-based; details: Human immunodeficiency virus 1, MT4
# [5] = test system: Human immunodeficiency virus 1; experiment: Antiviral activity against HIV-1 harboring Y181C mutant infected in human MT4 cells […]; type: functional, organism-based; details: Human immunodeficiency virus 1, MT4
# [6] = target: Human immunodeficiency virus type 1 reverse transcriptase (Human immunodeficiency virus 1, UniProt Q72547); experiment: Inhibition of wild type HIV-1 Reverse transcriptase
# [7] = Selectivity index, ratio of CC50 for cytotoxicity against human MT4 cells to EC50 for antiviral activity against wild type HIV-1 IIIB infected in human MT4 cells; type: toxicity, cell-based; details: read-out: Ratio CC50/EC50
# How it was run: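 Selectivity index calculated as CC50/EC50 ratio, both values from MTT viability readout in MT-4 cells, antiviral arm using wild-type HIV-1 IIIB.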
# [8] = test system: Human immunodeficiency virus 1; experiment: Antiviral activity against HIV-1 harboring Y188L mutant infected in human MT4 cells assessed as inhibition of virus-induced cytopathic effect by MTT assay; details: Human immunodeficiency virus 1, MT4
# [9] = test system: Human immunodeficiency virus 1; experiment: Antiviral activity against HIV-1 harboring E138K mutant infected in human MT4 cells […]; type: functional, organism-based; details: Human immunodeficiency virus 1, MT4
SMILES,EC50 [1] [µM],EC50 [2] [µM],CC50 [3] [µM],EC50 [4] [µM],EC50 [5] [µM],IC50 [6] [µM],selectivity ratio [7],EC50 [8] [µM],EC50 [9] [µM]
C/N=C(/c1ccnc(Nc2ccc(C#N)cc2)n1)c1ccc(-c2ccc(C#N)cc2)cc1OC(F)(F)F,0.301,0.013,> 251,0.281,0.361,0.221,> 19100,20.1,0.122
CCCNC(c1ccnc(Nc2ccc(C#N)cc2)n1)c1ccc(-c2ccc(C#N)cc2)cc1C(F)(F)F (centres undefined),,1.01,90,,,,87,,
CC(C)NC(c1ccnc(Nc2ccc(C#N)cc2)n1)c1ccc(-c2ccc(C#N)cc2)cc1C(F)(F)F (centres undefined),,1.19,29,,,,25,,
C/N=C(/c1ccnc(Nc2ccc(C#N)cc2)n1)c1ccc(-c2ccc(C#N)cc2)cc1OC,0.293,0.008,16,0.169,0.293,0.061,1960,4.46,0.083
CC(C)NC(c1ccnc(Nc2ccc(C#N)cc2)n1)c1ccc(-c2ccc(C#N)cc2)cc1OC(F)(F)F (centres undefined),,0.927,23,,,,24,,
N#Cc1ccc(Nc2nccc(C(NC3CC3)c3ccc(-c4ccc(C#N)cc4)cc3C(F)(F)F)n2)cc1 (centres undefined),,0.294,75,,,,250,,
N#Cc1ccc(Nc2nccc(/C(=N/N)c3ccc(-c4ccc(C#N)cc4)cc3OC(F)(F)F)n2)cc1,0.18,0.04,171,0.182,0.26,0.072,4310,1.48,0.34
CCNC(c1ccnc(Nc2ccc(C#N)cc2)n1)c1ccc(-c2ccc(C#N)cc2)cc1OC(F)(F)F (centres undefined),,0.505,21,,,,43,,
CC(C)NC(c1ccnc(Nc2ccc(C#N)cc2)n1)c1ccc(-c2ccc(C#N)cc2)cc1Cl (centres undefined),,0.23,30,,,,130,,
N#Cc1ccc(Nc2nccc(C(NC3CC3)c3ccc(-c4ccc(C#N)cc4)cc3F)n2)cc1 (centres undefined),,0.63,> 271,,,,> 431,,
CCCNC(c1ccnc(Nc2ccc(C#N)cc2)n1)c1ccc(-c2ccc(C#N)cc2)cc1Cl (centres undefined),,0.184,> 261,,,,> 1420,,
Cc1cc(-c2ccc(C#N)cc2)ccc1C(NC1CC1)c1ccnc(Nc2ccc(C#N)cc2)n1 (centres undefined),,0.156,> 274,,,,> 1760,,
C/N=C(/c1ccnc(Nc2ccc(C#N)cc2)n1)c1ccc(-c2ccc(C#N)cc2)cc1Cl,0.149,0.006,> 45,0.129,0.192,0.069,> 7140,3.81,0.051
COc1cc(-c2ccc(C#N)cc2)ccc1C(NC(C)C)c1ccnc(Nc2ccc(C#N)cc2)n1 (centres undefined),,0.211,20,,,,94,,
N#Cc1ccc(Nc2nccc(/C(=N/N)c3ccc(-c4ccc(C#N)cc4)cc3Cl)n2)cc1,0.022,0.006,212,0.049,0.067,0.036,33300,0.778,0.076
N#CCCNC(c1ccnc(Nc2ccc(C#N)cc2)n1)c1ccc(-c2ccc(C#N)cc2)cc1Cl (centres undefined),,0.071,> 255,,,,> 3600,,
COc1cc(-c2ccc(C#N)cc2)ccc1C(NC1CC1)c1ccnc(Nc2ccc(C#N)cc2)n1 (centres undefined),,0.072,123,,,,1680,,
N#Cc1ccc(Nc2nccc(C(NC3CC3)c3ccc(-c4ccc(C#N)cc4)cc3Cl)n2)cc1 (centres undefined),,0.147,> 262,,,,> 1800,,
CCNC(c1ccnc(Nc2ccc(C#N)cc2)n1)c1ccc(-c2ccc(C#N)cc2)cc1F (centres undefined),,0.357,31,,,,87,,
CCNC(c1ccnc(Nc2ccc(C#N)cc2)n1)c1ccc(-c2ccc(C#N)cc2)cc1C(F)(F)F (centres undefined),,0.153,22,,,,146,,

SMILES,EC50 [1] [µM],EC50 [2] [µM],CC50 [3] [µM],EC50 [4] [µM],EC50 [5] [µM],IC50 [6] [µM],selectivity ratio [7],EC50 [8] [µM],EC50 [9] [µM]
N#Cc1ccc(Nc2nccc(C(NCCCl)c3ccc(-c4ccc(C#N)cc4)cc3Cl)n2)cc1 (centres undefined),,0.042,243,,,,5890,,
CCCNC(c1ccnc(Nc2ccc(C#N)cc2)n1)c1ccc(-c2ccc(C#N)cc2)cc1OC(F)(F)F (centres undefined),,0.662,27,,,,40,,
CC(C)NC(c1ccnc(Nc2ccc(C#N)cc2)n1)c1ccc(-c2ccc(C#N)cc2)cc1F (centres undefined),,0.649,45,,,,70,,
Cc1cc(-c2ccc(C#N)cc2)ccc1C(NC(C)C)c1ccnc(Nc2ccc(C#N)cc2)n1 (centres undefined),,0.166,82,,,,495,,
N#Cc1ccc(Nc2nccc(C(NCCF)c3ccc(-c4ccc(C#N)cc4)cc3Cl)n2)cc1 (centres undefined),,0.077,> 259,,,,> 3370,,
N#Cc1ccc(Nc2nccc(C(NCC(F)(F)F)c3ccc(-c4ccc(C#N)cc4)cc3Cl)n2)cc1 (centres undefined),,0.231,> 241,,,,> 1070,,
O=C1Nc2ccc(Cl)cc2[C@@](C#CC2CC2)(C(F)(F)F)O1 [EFAVIRENZ],,,> 6.3,,0.008,,,,
CCCNC(c1ccnc(Nc2ccc(C#N)cc2)n1)c1ccc(-c2ccc(C#N)cc2)cc1C (centres undefined),,0.146,> 273,,,,> 1870,,
CCNC(c1ccnc(Nc2ccc(C#N)cc2)n1)c1ccc(-c2ccc(C#N)cc2)cc1Cl (centres undefined),,0.099,19,,,,187,,
N#Cc1ccc(Nc2nccc(C(NCCCO)c3ccc(-c4ccc(C#N)cc4)cc3Cl)n2)cc1 (centres undefined),,0.067,23,,,,345,,
Cc1ccnc2c1NC(=O)c1cccnc1N2C1CC1 [NEVIRAPINE],2.06,,,,,,,> 15,
CCNC(c1ccnc(Nc2ccc(C#N)cc2)n1)c1ccc(-c2ccc(C#N)cc2)cc1C (centres undefined),,0.063,12,,,,188,,
N#Cc1ccc(Nc2nccc(C(NCCO)c3ccc(-c4ccc(C#N)cc4)cc3Cl)n2)cc1 (centres undefined),,0.092,22,,,,238,,
N#Cc1ccc(Nc2nccc(C(C#N)c3ccc(-c4ccc(C#N)cc4)cc3F)n2)cc1 (centres undefined),1.21,,36,0.9,0.87,,1360,9.81,0.17
CCCNC(c1ccnc(Nc2ccc(C#N)cc2)n1)c1ccc(-c2ccc(C#N)cc2)cc1F (centres undefined),,0.259,> 270,,,,> 1060,,
CCNC(c1ccnc(Nc2ccc(C#N)cc2)n1)c1ccc(-c2ccc(C#N)cc2)cc1OC (centres undefined),,0.326,20,,,,60,,
CCCNC(c1ccnc(Nc2ccc(C#N)cc2)n1)c1ccc(-c2ccc(C#N)cc2)cc1OC (centres undefined),,0.131,14,,,,110,,
N#Cc1ccc(Nc2nccc(C(NCCCCl)c3ccc(-c4ccc(C#N)cc4)cc3Cl)n2)cc1 (centres undefined),,0.195,> 244,,,,> 1260,,
N#Cc1ccc(Nc2nccc(C(NC3CC3)c3ccc(-c4ccc(C#N)cc4)cc3OC(F)(F)F)n2)cc1 (centres undefined),,0.589,73,,,,125,,
